# According to ChEMBL document CHEMBL4673384, “Studying Histone Deacetylase Inhibition and Apoptosis Induction of Psammaplin A Monomers with Modified Thiol Group” (ACS Med Chem Lett, 2021):
# Activity calls are given as the source filed them. The calls are words filed in the database; no cut-off is given here.
# Legend:
# [1] = biological target: T1, Histone deacetylase 2 (Homo sapiens, UniProt Q92769); test: Inhibition of HDAC2 in human HL-60 cells assessed as increase in Ac-H3 level at 2 uM incubated for 24 hrs by Western blot analysis; format: cell-based
# T1 sequence (Q92769 whole entry): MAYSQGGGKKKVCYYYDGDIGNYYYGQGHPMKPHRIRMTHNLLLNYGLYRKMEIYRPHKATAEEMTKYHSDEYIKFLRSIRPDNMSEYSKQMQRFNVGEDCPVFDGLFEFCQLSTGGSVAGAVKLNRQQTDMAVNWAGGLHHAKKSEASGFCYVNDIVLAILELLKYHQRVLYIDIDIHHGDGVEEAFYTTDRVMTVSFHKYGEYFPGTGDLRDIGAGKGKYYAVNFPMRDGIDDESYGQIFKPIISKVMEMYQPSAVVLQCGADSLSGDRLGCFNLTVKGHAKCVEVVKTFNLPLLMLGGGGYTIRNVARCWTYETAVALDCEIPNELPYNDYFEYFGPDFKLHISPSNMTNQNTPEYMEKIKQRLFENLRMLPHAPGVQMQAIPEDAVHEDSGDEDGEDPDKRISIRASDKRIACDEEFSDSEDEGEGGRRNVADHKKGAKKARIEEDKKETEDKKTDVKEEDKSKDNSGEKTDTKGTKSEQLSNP
# Outline: (§1)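 Compound given to HL-60 cells for 24 h at the stated concentrations, then lysed. Acetyl-histone H3 and acetyl-α-tubulin levels were read by Western blot, with total H3, α-tubulin or β-actin as references.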
# [2] = biological target: Histone deacetylase 3/Nuclear receptor corepressor 2 (HDAC3/NCoR2) (Homo sapiens, UniProt O15379); test: Inhibition of C-terminal His-tagged recombinant human HDAC3 (1 to 428 residues)/N-terminal GST-tagged recombinant human NCoR2 (395 to 489 residues) co-expressed in baculovirus infected Sf9 cells using Boc-Lys(Ac)-AMC as substrate preincubated for 15 mins followed by substrate addition and measured after 60 mins by fluorescence based assay
# Sequence of Histone deacetylase 3/Nuclear receptor corepressor 2 (HDAC3/NCoR2) (O15379 whole entry, the tested form may be a part): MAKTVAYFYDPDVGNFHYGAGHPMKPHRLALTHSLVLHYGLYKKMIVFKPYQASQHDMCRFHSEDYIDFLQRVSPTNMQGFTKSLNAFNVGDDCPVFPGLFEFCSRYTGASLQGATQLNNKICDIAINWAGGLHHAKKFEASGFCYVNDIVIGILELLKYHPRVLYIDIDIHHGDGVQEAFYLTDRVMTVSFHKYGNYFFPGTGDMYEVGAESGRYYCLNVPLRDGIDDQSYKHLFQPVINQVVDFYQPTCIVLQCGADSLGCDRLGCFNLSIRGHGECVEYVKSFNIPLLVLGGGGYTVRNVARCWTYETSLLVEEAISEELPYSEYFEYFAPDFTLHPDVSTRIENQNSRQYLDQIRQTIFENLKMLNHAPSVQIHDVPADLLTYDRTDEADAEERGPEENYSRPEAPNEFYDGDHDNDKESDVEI
# Sequence of Histone deacetylase 3/Nuclear receptor corepressor 2 (HDAC3/NCoR2) (Q9Y618 whole entry, further chain, the tested form may be a part): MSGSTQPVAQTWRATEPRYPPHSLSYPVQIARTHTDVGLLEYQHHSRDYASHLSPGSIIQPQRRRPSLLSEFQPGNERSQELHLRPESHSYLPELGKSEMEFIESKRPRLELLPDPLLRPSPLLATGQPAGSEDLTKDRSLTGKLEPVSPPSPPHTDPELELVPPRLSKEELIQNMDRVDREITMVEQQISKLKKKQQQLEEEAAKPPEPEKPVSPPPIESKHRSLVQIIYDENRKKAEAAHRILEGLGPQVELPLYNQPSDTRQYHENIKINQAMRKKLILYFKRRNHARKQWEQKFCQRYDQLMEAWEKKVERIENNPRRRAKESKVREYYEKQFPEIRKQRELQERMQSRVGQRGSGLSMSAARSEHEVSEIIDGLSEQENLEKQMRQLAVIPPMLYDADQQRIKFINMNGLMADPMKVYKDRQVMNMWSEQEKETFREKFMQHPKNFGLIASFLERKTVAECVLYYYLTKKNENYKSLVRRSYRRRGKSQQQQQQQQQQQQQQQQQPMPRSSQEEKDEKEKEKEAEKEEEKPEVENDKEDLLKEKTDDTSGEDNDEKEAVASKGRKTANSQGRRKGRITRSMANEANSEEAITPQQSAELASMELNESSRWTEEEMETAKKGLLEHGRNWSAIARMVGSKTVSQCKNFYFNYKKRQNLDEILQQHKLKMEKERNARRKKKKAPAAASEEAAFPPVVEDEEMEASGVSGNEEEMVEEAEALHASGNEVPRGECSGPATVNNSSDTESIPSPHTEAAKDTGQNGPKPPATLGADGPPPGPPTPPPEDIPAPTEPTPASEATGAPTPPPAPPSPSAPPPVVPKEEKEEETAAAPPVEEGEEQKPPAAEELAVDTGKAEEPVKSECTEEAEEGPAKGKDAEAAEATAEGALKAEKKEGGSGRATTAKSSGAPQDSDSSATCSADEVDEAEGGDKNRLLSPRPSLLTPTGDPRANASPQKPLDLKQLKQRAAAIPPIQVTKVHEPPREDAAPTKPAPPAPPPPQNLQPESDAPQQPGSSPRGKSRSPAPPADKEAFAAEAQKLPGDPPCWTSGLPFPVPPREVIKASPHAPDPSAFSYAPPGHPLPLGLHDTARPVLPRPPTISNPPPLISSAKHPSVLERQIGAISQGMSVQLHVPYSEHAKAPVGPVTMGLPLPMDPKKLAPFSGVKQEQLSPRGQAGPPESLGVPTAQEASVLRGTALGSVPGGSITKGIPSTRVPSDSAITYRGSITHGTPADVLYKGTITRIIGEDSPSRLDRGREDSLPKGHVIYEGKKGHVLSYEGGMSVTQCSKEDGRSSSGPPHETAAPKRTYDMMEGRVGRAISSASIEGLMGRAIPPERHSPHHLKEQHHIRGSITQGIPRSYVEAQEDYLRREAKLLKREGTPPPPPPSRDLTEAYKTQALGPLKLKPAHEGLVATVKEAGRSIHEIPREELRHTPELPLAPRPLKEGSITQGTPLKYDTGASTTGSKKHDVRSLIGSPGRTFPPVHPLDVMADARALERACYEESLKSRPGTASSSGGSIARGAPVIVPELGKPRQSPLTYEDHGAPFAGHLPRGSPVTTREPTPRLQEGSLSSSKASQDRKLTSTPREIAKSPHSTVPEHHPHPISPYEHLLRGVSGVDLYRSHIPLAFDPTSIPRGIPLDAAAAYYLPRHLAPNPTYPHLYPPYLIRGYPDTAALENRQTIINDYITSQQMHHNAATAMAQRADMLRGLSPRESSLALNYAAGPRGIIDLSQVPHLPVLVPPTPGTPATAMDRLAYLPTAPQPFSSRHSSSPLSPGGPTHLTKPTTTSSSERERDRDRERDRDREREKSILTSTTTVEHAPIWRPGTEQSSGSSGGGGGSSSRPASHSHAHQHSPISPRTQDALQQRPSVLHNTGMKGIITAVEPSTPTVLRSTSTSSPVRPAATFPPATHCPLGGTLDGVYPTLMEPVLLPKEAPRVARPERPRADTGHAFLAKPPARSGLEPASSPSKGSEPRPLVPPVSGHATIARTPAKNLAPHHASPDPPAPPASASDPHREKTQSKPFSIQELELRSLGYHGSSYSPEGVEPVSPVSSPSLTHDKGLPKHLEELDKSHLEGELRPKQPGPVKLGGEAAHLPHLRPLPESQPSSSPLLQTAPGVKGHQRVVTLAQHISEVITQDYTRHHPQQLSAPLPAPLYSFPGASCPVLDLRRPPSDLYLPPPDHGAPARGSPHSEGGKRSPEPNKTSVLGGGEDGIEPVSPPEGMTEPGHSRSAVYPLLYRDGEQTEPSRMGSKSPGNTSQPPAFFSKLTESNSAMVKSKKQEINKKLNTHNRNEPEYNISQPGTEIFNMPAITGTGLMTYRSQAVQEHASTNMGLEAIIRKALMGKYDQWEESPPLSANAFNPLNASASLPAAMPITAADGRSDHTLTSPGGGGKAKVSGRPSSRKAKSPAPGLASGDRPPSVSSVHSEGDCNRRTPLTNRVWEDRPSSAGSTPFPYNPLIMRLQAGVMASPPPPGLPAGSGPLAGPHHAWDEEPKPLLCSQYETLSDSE
# [3] = system: HL-60; test: Induction of apoptosis in human HL-60 cells assessed as cleavage of caspase-3 at 20 uM after 24 hrs Western blot analysis; format: functional, cell-based
# Outline: (§2)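 HL-60 cells were treated for 24 h at the indicated concentrations, then analysed by Western blot. Blots were probed for cleavage of PARP and caspase-3, -8 and -9. Ac-H3, Ac-α-tubulin and β-actin were also detected, with β-actin as the loading reference.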
# [4] = system: HL-60; test: Induction of apoptosis in human HL-60 cells assessed as late apoptotic cells at 40 uM incubated for 24 hrs by propidium iodide and annexin-V FITC staining based FACS analysis (reference value: 1.7 %); format: functional
# [5] = biological target: T2, Histone deacetylase 1 (Homo sapiens, UniProt Q13547); test: Inhibition of HDAC1 in human HL-60 cells assessed as increase in Ac-H3 level at 2 uM incubated for 24 hrs by Western blot analysis; format: cell-based; outline: as §1
# T2 sequence (Q13547 whole entry): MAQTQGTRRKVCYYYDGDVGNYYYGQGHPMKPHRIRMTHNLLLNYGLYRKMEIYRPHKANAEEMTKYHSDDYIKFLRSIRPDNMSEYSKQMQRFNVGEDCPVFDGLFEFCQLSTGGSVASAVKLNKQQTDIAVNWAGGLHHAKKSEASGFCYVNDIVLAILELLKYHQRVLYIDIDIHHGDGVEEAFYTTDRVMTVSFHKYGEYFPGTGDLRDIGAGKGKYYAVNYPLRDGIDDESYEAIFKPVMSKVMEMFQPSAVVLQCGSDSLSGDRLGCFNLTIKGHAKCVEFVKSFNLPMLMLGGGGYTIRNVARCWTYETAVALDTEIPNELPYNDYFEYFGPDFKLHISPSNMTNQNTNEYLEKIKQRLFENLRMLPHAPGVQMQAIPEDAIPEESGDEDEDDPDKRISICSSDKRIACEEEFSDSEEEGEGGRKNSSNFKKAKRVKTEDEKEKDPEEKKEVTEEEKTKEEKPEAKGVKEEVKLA
# [6] = system: HL-60; test: Induction of apoptosis in human HL-60 cells assessed as cleavage of caspase-9 at 20 uM after 24 hrs Western blot analysis; format: functional, cell-based; outline: as §2
# [7] = system: HL-60; test: Induction of apoptosis in human HL-60 cells assessed as viable cells at 20 uM incubated for 24 hrs by propidium iodide and annexin-V FITC staining based FACS analysis (reference value: 96.3 %); format: functional; conditions: read-out: Activity
# [8] = system: HL-60; test: Induction of apoptosis in human HL-60 cells assessed as late apoptotic cells at 20 uM incubated for 24 hrs by propidium iodide and annexin-V FITC staining based FACS analysis (reference value: 1.7 %); format: functional
# [9] = system: HL-60; test: Induction of apoptosis in human HL-60 cells assessed as necrotic cells at 40 uM incubated for 24 hrs by propidium iodide and annexin-V FITC staining based FACS analysis (reference value: 0.1 %); format: functional
# [10] = biological target: T2, Histone deacetylase 1; test: Inhibition of recombinant full length C-terminal FLAG/His-tagged human HDAC1 expressed in baculovirus infected Sf9 cells using Boc-Lys(Ac)-AMC as substrate preincubated for 15 mins followed by substrate addition and measured after 60 mins by fluorescence based assay
# [11] = system: HL-60; test: Induction of apoptosis in human HL-60 cells assessed as early apoptotic cells at 20 uM incubated for 24 hrs by propidium iodide and annexin-V FITC staining based FACS analysis (reference value: 2.0 %); format: functional
# [12] = biological target: Histone deacetylase 3 (Homo sapiens) (UniProt O15379); test: Inhibition of HDAC3 in human HL-60 cells assessed as increase in Ac-H3 level at 20 uM incubated for 24 hrs by Western blot analysis; format: cell-based; outline: as §1
# Sequence of Histone deacetylase 3 (Homo sapiens) (O15379 whole entry): as the sequence (O15379 whole entry, the tested form may be a part) above
# [13] = system: HL-60; test: Induction of apoptosis in human HL-60 cells assessed as necrotic cells at 20 uM incubated for 24 hrs by propidium iodide and annexin-V FITC staining based FACS analysis (reference value: 0.1 %); format: functional
# [14] = system: HL-60; test: Growth inhibition of human HL-60 cells after 72 hrs by trypan blue dye based assay; format: functional
# Outline: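 HL-60 leukemia cells were exposed to compound for 72 h. Growth inhibition is reported as IG50 (half the growth inhibition concentration), as means plus SD of three independent experiments.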
# [15] = system: HL-60; test: Induction of apoptosis in human HL-60 cells assessed as cleavage of caspase-8 at 20 uM after 24 hrs Western blot analysis; format: functional, cell-based; outline: as §2
# [16] = biological target: T1, Histone deacetylase 2; test: Inhibition of recombinant full length C-terminal FLAG-tagged human HDAC2 expressed in baculovirus infected Sf9 cells using Boc-Lys(Ac)-AMC as substrate preincubated for 15 mins followed by substrate addition and measured after 60 mins by fluorescence based assay
# [17] = system: HL-60; test: Induction of apoptosis in human HL-60 cells assessed as viable cells at 40 uM incubated for 24 hrs by propidium iodide and annexin-V FITC staining based FACS analysis (reference value: 96.3 %); format: functional; conditions: read-out: Activity
# [18] = biological target: T3, Protein deacetylase HDAC6 (Homo sapiens, UniProt Q9UBN7); test: Inhibition of recombinant full length C-terminal FLAG-tagged human HDAC6 expressed in baculovirus infected Sf9 cells using Boc-Lys(Ac)-AMC as substrate preincubated for 15 mins followed by substrate addition and measured after 60 mins by fluorescence based assay
# T3 sequence (Q9UBN7 whole entry): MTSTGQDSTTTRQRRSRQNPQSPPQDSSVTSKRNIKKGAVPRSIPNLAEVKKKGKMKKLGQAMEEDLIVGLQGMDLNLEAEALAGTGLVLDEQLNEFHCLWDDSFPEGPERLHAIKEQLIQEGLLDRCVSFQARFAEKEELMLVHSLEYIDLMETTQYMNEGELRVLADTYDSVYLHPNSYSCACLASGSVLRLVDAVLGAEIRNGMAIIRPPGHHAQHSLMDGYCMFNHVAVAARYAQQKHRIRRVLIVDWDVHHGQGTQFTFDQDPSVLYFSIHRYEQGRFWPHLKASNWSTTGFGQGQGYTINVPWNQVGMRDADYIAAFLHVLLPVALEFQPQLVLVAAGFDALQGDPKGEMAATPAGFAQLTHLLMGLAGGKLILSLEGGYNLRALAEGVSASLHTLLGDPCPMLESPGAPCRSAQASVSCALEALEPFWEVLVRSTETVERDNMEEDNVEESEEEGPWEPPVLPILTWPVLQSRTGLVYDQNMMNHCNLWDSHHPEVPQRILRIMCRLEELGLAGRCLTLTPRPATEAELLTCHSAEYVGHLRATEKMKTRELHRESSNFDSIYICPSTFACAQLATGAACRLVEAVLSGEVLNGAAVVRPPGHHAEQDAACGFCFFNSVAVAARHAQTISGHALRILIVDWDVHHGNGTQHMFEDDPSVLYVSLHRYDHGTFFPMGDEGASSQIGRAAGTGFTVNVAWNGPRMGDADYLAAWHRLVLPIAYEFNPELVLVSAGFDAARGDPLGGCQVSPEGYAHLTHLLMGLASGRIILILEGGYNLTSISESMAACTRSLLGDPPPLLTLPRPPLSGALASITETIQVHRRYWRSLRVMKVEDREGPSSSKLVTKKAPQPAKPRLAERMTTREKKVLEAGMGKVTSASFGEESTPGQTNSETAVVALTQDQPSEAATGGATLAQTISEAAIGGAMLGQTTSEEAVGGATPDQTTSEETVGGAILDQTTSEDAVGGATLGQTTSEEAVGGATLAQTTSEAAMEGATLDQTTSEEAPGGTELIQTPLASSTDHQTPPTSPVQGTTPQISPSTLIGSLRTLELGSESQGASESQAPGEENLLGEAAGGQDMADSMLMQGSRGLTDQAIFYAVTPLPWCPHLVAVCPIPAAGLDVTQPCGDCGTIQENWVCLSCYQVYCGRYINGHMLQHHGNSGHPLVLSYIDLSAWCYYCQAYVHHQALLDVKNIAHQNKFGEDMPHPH
# [19] = system: HL-60; test: Induction of apoptosis in human HL-60 cells assessed as early apoptotic cells at 40 uM incubated for 24 hrs by propidium iodide and annexin-V FITC staining based FACS analysis (reference value: 2.0 %); format: functional
# [20] = system: HL-60; test: Induction of apoptosis in human HL-60 cells assessed as cleavage of PARP at 20 uM after 24 hrs Western blot analysis; format: functional, cell-based; outline: as §2
# [21] = system: HL-60; test: Induction of apoptosis in human HL-60 cells assessed as necrotic cells at 2 uM incubated for 24 hrs by propidium iodide and annexin-V FITC staining based FACS analysis (reference value: 0.3 %); format: functional
# [22] = system: HL-60; test: Induction of apoptosis in human HL-60 cells assessed as late apoptotic cells at 2 uM incubated for 24 hrs by propidium iodide and annexin-V FITC staining based FACS analysis (reference value: 4.8 %); format: functional
# [23] = system: HL-60; test: Induction of apoptosis in human HL-60 cells assessed as early apoptotic cells at 2 uM incubated for 24 hrs by propidium iodide and annexin-V FITC staining based FACS analysis (reference value: 2.8 %); format: functional
# [24] = biological target: T4, Protein deacetylase HDAC6 (Homo sapiens) (UniProt Q9UBN7); test: Inhibition of HDAC6 in human HL-60 cells assessed as increase in acetylated alpha tubulin level at 0.5 uM after 24 hrs by Western blot analysis; format: cell-based; outline: as §1
# T4 sequence (whole entry): T3 sequence (Q9UBN7 whole entry)
# [25] = system: HCT-116; test: Antiproliferative activity against human HCT-116 cells assessed as cell growth inhibition incubated for 96 hrs by MTT assay; format: functional
# [26] = Antitumor activity against mouse LL/2 cells inoculated in C57BL/6J mouse assessed as tumor growth inhibition at 100 mg/kg, ip administered for 12 days; format: functional, Lewis lung carcinoma; parameters: scale not given: the % may be the effect or the level left; conditions: time 12 day
# [27] = Toxicity in mouse LL/2 cells inoculated C57BL/6J mouse assessed as effect on body weight by measuring end body weight at 100 mg/kg, ip administered for 12 days and measured for every 2 days (reference value: 17.8 +/- 0.7 g); format: organism-based; conditions: in vivo, 288 h, time 12 day
# [28] = Antitumor activity against mouse LL/2 cells inoculated in C57BL/6J mouse assessed as reduction of tumor weight at 100 mg/kg, ip administered for 12 days and measured at day 14 (reference value: 1.2 +/- 0.3 g); format: functional, Lewis lung carcinoma; conditions: time 12 day
# [29] = system: A549; test: Antiproliferative activity against human A549 cells assessed as cell growth inhibition incubated for 96 hrs by MTT assay; format: functional
# [30] = system: MCF7; test: Antiproliferative activity against human MCF7 cells assessed as cell growth inhibition incubated for 96 hrs by MTT assay; format: functional
# [31] = Toxicity in mouse LL/2 cells inoculated C57BL/6J mouse assessed as effect on body weight by measuring initial body weight at 100 mg/kg, ip administered for 12 days and measured for every 2 days (reference value: 18.6 +/- 0.8 g); format: organism-based; conditions: in vivo, 288 h, time 12 day
# [32] = Antiproliferative activity against mouse LL/2 cells assessed as cell growth inhibition incubated for 96 hrs by MTT assay; format: functional, Lewis lung carcinoma
inhibition [1],IC50 [2] [nM],inhibition [5],IC50 [10] [nM],inhibition [12],IC50 [16] [nM],IC50 [18] [nM],Compound,Activity [3],Activity [4] [%],Activity [6],viability at 20 µM [7] [%],Activity [8] [%],Activity [9] [%],Activity [11] [%],Activity [13] [%],IG50 [14] [µM],Activity [15],viability at 40 µM [17] [%],Activity [19] [%],Activity [20],further results
inactive,130,inactive,> 1000,Active,> 1000,> 1000,Nc1ccccc1NC(=O)CCCCCCNC(=O)/C(Cc1ccc(O)c(Br)c1)=N/O,inactive,8.4,inactive,94.2,4,0.6,1.7,0.1,14,inactive,87.9,3.1,inactive,
inactive,180,inactive,> 1000,Active,> 1000,> 1000,Nc1ccccc1NC(=O)CCCCCNC(=O)/C(Cc1ccc(O)c(Br)c1)=N/O,inactive,10.2,inactive,95.6,2.8,0.4,1.5,0.1,14.3,inactive,85.7,3.8,inactive,
,,,,,,,O=C(CCCCCCC(=O)Nc1ccc([C@H]2O[C@@H](CSc3nc(-c4ccccc4)c(-c4ccccc4)o3)C[C@@H](c3ccc(CO)cc3)O2)cc1)NO [TUBACIN],,,,,,,,,,,,,,Activity [21]: 0.8%; Activity [22]: 8.8%; Activity [23]: 3.9%; inhibition [24]: Active
,170,,> 1000,,> 1000,> 1000,Nc1ccccc1NC(=O)CCCCCCCNC(=O)/C(Cc1ccc(O)c(Br)c1)=N/O,,,,,,,,,5.2,,,,,IG50 [25]: 11.9 µM; Activity [26]: 36.5%; Activity [27]: 18.5 g; Activity [28]: 0.8 g; IG50 [29]: 26 µM; IG50 [30]: 17.9 µM; Activity [31]: 18.6 g; IG50 [32]: 12.2 µM
